Measurements reported in ChEMBL document CHEMBL1145184, “Synthesis, X-ray crystal structure study, and cytostatic and antiviral evaluation of the novel cycloalkyl-N-aryl-hydroxamic acids” (J Med Chem, 2005).
pIC50: −log10 of the molar value. Converted amounts (≈) assume the structure as drawn.

Experiments:
[1] = tested on: SW-620; test: Inhibitory concentration of the compound was determined against SW6 20 cell line; format: functional, cell-based; conditions: Homo sapiens
[2] = tested on: Cytomegalovirus; test: Effective concentration against Davis strain of CMV virus expressed in HEL cells; format: functional, organism-based; conditions: Human betaherpesvirus 5, HEL
Method in brief: (§1)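 Human embryonic lung (HEL) cell cultures infected with cytomegalovirus at 100 plaque forming units. EC50 is the concentration that cuts plaque formation by 50%, given in µg/mL.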

[3] = tested on: CCRF-CEM; test: Inhibitory concentration of the compound was determined againstCEM cell line; format: functional, cell-based; conditions: Homo sapiens
[4] = tested on: MCF7; test: Inhibitory concentration of the compound was determined against MCF-7 cell line; format: functional, cell-based; conditions: Homo sapiens
[5] = tested on: HEp-2; test: Inhibitory concentration of the compound was determined against Hep2 cell line; format: functional, cell-based; conditions: Homo sapiens
[6] = tested on: HeLa; test: Inhibitory concentration of the compound was determined against HeLa cell line; format: functional, cell-based; conditions: Homo sapiens
[7] = Inhibitory concentration of the compound was determined against W138 cell line; format: functional, cell-based, Homo sapiens
Method in brief: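 Cytostatic test on human normal fibroblasts, run in the same panel as the malignant tumour lines L1210, Molt4/C8, CEM, SW620, Hep2, MiaPaCa2, MCF7 and HeLa. The value is reported as an IC50.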

[8] = tested on: L1210; test: Inhibitory concentration of the compound was determined against L1210 cell line; format: functional, cell-based; conditions: Mus musculus
[9] = tested on: Cell line; test: Minimum cytotoxic concentration that causes a microscopically detectable alteration of cell morphology; format: functional; conditions: Homo sapiens
[10] = tested on: Cell line; test: Cytotoxic concentration required to reduce cell growth by 50%; format: functional; conditions: Homo sapiens
Method in brief: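 Growth of HEL cells was measured. CC50 is the concentration that reduces cell growth by 50%, given in µg/mL.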

[11] = tested on: MOLT-4; test: Inhibitory concentration of the compound was determined against Molt 4/C8 cell line; format: functional, cell-based; conditions: Homo sapiens
[12] = tested on: Cytomegalovirus; test: Effective concentration against AD-169 strain of CMV virus expressed in HEL cells; format: functional, organism-based; conditions: Human betaherpesvirus 5, HEL; method in brief: as §1
[13] = tested on: MIA PaCa-2; test: Inhibitory concentration of the compound was determined against MiaPaCa2 cell line; format: functional, cell-based; conditions: Homo sapiens
[14] = tested on: CCRF-CEM; test: Inhibitory concentration was determined against CEM cell line; format: functional, cell-based; conditions: Homo sapiens
[15] = tested on: HeLa; test: Inhibitory concentration of the compound was determined againstHeLa cell line; format: functional, cell-based; conditions: Homo sapiens
[16] = tested on: CCRF-CEM; test: Inhibitory concentration ofthecompound was determined against CEM cell line; format: functional, cell-based; conditions: Homo sapiens
[17] = tested on: L1210; test: Inhibitory concentration against L1210 cell line; format: functional, cell-based; conditions: Mus musculus

Structure (SMILES) | pIC50 [1] | EC50 [2] [µg/mL] | pIC50 [3] | pIC50 [4] | pIC50 [5] | pIC50 [6] | pIC50 [7] | pIC50 [8] | MCC [9] [µg/mL] | CC50 [10] [µg/mL] | pIC50 [11] | EC50 [12] [µg/mL] | pIC50 [13] | pIC50 [14] | pIC50 [15] | pIC50 [16] | pIC50 [17]
O=C(CC1CCCCC1)N(O)c1ccccc1 | 4.70 | 8 (≈ 34.3 µM) | 4.40 | < 4.00 | < 4.00 | 4.52 | 4.15 | 4.57 | 100 | > 200 | 4.39 | 8 (≈ 34.3 µM) | 4.40 |  |  |  | 
O=C(N(O)c1ccc(Cl)cc1)C12CC3CC(CC(C3)C1)C2 | < 4.00 | 7 (≈ 22.9 µM) | < 3.30 | < 4.00 | < 4.00 | < 4.00 | < 4.00 | 3.54 | 100 | > 50 | ≤ 3.30 | 13 (≈ 42.5 µM) | < 4.00 |  |  |  | 
O=C(CCC1CCCC1)N(O)c1ccc(Cl)cc1 | 5.00 | 8 (≈ 29.9 µM) |  | 5.00 | 4.70 |  | 5.00 | 4.42 | 100 | 20 (≈ 74.7 µM) | 4.55 | 10 (≈ 37.3 µM) | 5.15 | 4.43 | 4.52 |  | 
O=C(C1CCCCC1)N(O)c1ccc(Cl)cc1 | 5.00 | 8.9 (≈ 35.1 µM) |  | 4.10 | 4.40 |  | 4.00 | 4.80 | ≥ 20 | 28 (≈ 110 µM) | 4.72 | 7.3 (≈ 28.8 µM) | 4.70 |  | 4.52 | 4.77 | 
O=C(CC1CCCCC1)N(O)c1ccc(Cl)cc1 | 5.05 | 6.2 (≈ 23.2 µM) | 4.80 | 5.00 | 5.05 |  | 4.30 | 4.59 | 50 | 129 (≈ 482 µM) | 4.48 | 7.3 (≈ 27.3 µM) | 5.10 |  | 4.52 |  | 
O=C(CCC1CCCCC1)N(O)c1ccc(Cl)cc1 | 4.70 | 0.8 (≈ 2.84 µM) | 4.44 | 4.70 | 4.52 |  | 4.52 | 4.68 | ≥ 4 | 4.7 (≈ 16.7 µM) | 4.62 | 1.5 (≈ 5.32 µM) | 5.00 |  | 4.52 |  | 
O=C(C1CC1)N(O)c1ccc(Cl)cc1 | 4.22 | > 20 | 4.60 | < 4.00 | < 4.00 |  | < 4.00 |  | 100 | 37 (≈ 175 µM) | 4.62 | > 20 | < 4.00 |  | < 4.10 |  | 4.66
Nc1ccn(C[C@@H](CO)OCP(=O)(O)O)c(=O)n1.O.O [CIDOFOVIR] |  | 0.29 |  |  |  |  |  |  | ≥ 400 | 24 |  | 0.18 |  |  |  |  | 
Nc1nc2c(ncn2COC(CO)CO)c(=O)[nH]1 [GANCICLOVIR] |  | 0.37 (≈ 1.45 µM) |  |  |  |  |  |  | ≥ 400 |  |  | 0.37 (≈ 1.45 µM) |  |  |  |  | 
